To fix the notation:
B1: tRNA (parent)
chain: GUUCCGUUGGCGUAAUGGUAACGCGUCUCCCUCCUAAGGAGAAGACUGCGGGUUCGAGUCCCGUACGGAACG

This sample holds only a part of the variants without activity. Bounds are passed on as bounds.

Variants of B1 are the subject of the data set. The experiment in a line: yeast fitness relative to wild type (ratio to wild type); higher = fitter; tRNA-Arg(CCU), competitive growth, 37 C, YPD. The method, boiled down: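 The tRNA-Arg(CCU) gene variants were made by chemical synthesis with a 3% per-site mutation rate at 69 sites and inserted at the native genomic locus of Saccharomyces cerevisiae. After pooling, the strains were competed in YPD at 37°C for 24 hours in six parallel replicates. Gene amplicons from the start population and each end population were read by 100-nucleotide paired-end sequencing, and Darwinian fitness relative to wild type was taken from genotype frequency changes. Genotypes needed ≥ 100 starting reads, and estimates < 0.5 were set to 0.5.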
In the case of U2G U35C A42C U47A G63C A69C, the yeast fitness is not above 0.5.
On to C11U U59A C60U, for which the yeast fitness was found to be 0.543.
G25C G41C: the yeast fitness turned out to be 0.625.
As for G10A C55A G68C, the figure is not above 0.5; as for C24G A45U G67A, not above 0.5; as for C5A C22G C27G A36U A40C C66U, not above 0.5.
Regarding U32A A45U, the yeast fitness came to 0.789.
The result for A21C G25A C30A A37U C66A reads not above 0.5.
The result for C31U C46A A65U A69U reads 0.58.
The result for C4U C34U A43C A69U reads 0.557; that for A45C G48C A69U, 0.675; that for U8C U26C A37U A57G, not above 0.5.
Regarding U2C C24G C29U C62G C66A, the yeast fitness was not above 0.5.
In the case of U2C C4U A36G G44C, the yeast fitness was determined as 0.615.
As to C34U A57G, the yeast fitness was 0.737.
The result for U3A U13G U47C A70C reads not above 0.5; that for G12A C61A, 0.659.
As for A15G C31G U35C A37U A57U, the figure is not above 0.5; as for G17A A45U G52A A70U, 0.535.
Turning to C5G U8C C27G C33G U35A, the yeast fitness is not above 0.5.
The result for U3A G10C A36U A40C C60G reads 0.569.
Regarding A20U A36G C55G, the yeast fitness turned out to be 0.579.
As for C5A U13G A14G U32A A42U G52A U54A C60G, the figure is not above 0.5; as for U7A A14G U28G C30U, not above 0.5.
C31A A40G A43C G44A: the yeast fitness is not above 0.5.
As for C4U A20U U47G G58A C62A, the figure is not above 0.5.
As for U7C G41A A42C G50C A69U, the figure is 0.556; as for A36G A37U C66A A69U, not above 0.5.
G25C C29G A43G C49G: the yeast fitness was 0.647.
As for C30A G41C, the figure is 0.796; as for C60A A70G, 0.531; as for U3C U28A U35C A37C G56C A57G G68U, not above 0.5.
Turning to C5G U7A A20G U47G G50C G51C, the yeast fitness was not above 0.5.
U16A G48A: the yeast fitness is 0.896.
As for C4A G12C A21C C22G C55A C60U C62G A69C, the figure is not above 0.5; as for A42G, 0.934; as for U2C U13G C22U C60G A65G, not above 0.5.
As for G12A C24A A36U, the figure is 0.666.
As for C29U A43C, the yeast fitness is 0.948.
The result for C27A A70U reads 0.962; that for U13C G25A C31U G38C, 0.659; that for U26G C55G U59A U64G, not above 0.5.
As to U3G G6A A15G C34A A70G, the yeast fitness was not above 0.5.
As for C4A C5U C22U C49U, the figure is not above 0.5.
As for G9C C27G C29G A36C C61A, the yeast fitness is not above 0.5.
As for U8C G18A, the yeast fitness is 0.686.
As for G6C A36C A65C G67A, the figure is not above 0.5.
The result for C62U G63A reads 0.719; that for C46U A57U, 1; that for U16C C33U A36C G56C, not above 0.5.
For the variant A40U A43U C60U C62U C66U, the yeast fitness was not above 0.5.
The result for C4G A14C A20G reads 0.619; that for U26C A37U, 0.702.
As for G39A G48C C61A, the figure is not above 0.5; as for G10C C55G A70C, not above 0.5; as for C11U G12A G44C C46U, 0.575.
The result for G25U U64A reads 0.687; that for C4A U26A U32G A42C A57U, not above 0.5.
Turning to C22A C60U, the yeast fitness was 0.682.
The result for A20U U47G reads 0.611; that for U8A C24A U64A, not above 0.5; that for G25A U53A, 0.741.
As for G25C C61A, the figure is 0.75; as for C31U C49U A69U, 0.889.
As for C11U C31A G67A, the figure is not above 0.5.
In the case of C5G C27U C49A U54C C60G, the yeast fitness was not above 0.5.
As to C30U A43U U54A, the yeast fitness is 0.541.
The result for C24G C31G C61G reads 0.507; that for U3C G9A C34G A42G C49G C62U A69C, not above 0.5; that for C4U C22G U28A A36U A65U, not above 0.5.
As for A15G G51A A70U, the figure is 0.533; as for U2G A43U G67C, 0.668; as for U26C C30U, 0.67.
The result for G23C G63C reads 0.594.
As to G39A G68A, the yeast fitness is 0.853.
The result for G12C A20U C30U C49U C55U C66U reads 0.559; that for G18C U19C A21G C61U, not above 0.5.
The result for C5U U7C C24G C27A reads not above 0.5.
As to C11G G18A G23A, the yeast fitness was not above 0.5.
The result for C4U G12C C30G A36C reads not above 0.5.
As for U13A A45G G58C A69U A70U, the figure is 0.603.
The result for U32A A37C C66U reads not above 0.5.
Take U16A C62A: the yeast fitness worked out at 0.786.
The result for C34A G39C reads 0.792.
As for C22G G58C C61A A69U, the figure is not above 0.5.
For A36C G48A, the yeast fitness came to 0.594.
The result for C30G A42U A45G reads not above 0.5; that for C4G U8A G12A G48A, 0.511; that for C5G C29A C31A, 0.714.
As for G9A G68A, the figure is 0.864; as for U16A U19A A69C, 0.747; as for G25C C55U, 0.916.
Regarding C31U U47A G51U C62U, the yeast fitness was not above 0.5.
As for G18A C31G A70U, the figure is 0.687; as for A14U G39C C55G C62A, not above 0.5; as for C24G G58C C62U, not above 0.5.
The result for C27A G41C A57U reads 0.611; that for U8C C33U A36C A43G A57U, not above 0.5.
As to C5A U35C G44A G48C C55G C66U A70U, the yeast fitness stood at 0.558.
The result for A15C A20G C61U C62U A69G reads 0.764; that for A15G C49G C66G G67C, not above 0.5.
As for A21C G23A C49A C60G G63A, the figure is not above 0.5.
The result for U3C A36G reads 0.91; that for G50A C55U, 0.893; that for U19A U59A, 0.845.
Turning to A14U C22G A70U, the yeast fitness worked out at 0.576.
The result for U32C C55U C62U reads 0.653; that for G18C C33A U54A C62A, 0.577.
As for U2C C4U U47A, the figure is 0.525; as for A14G A15U G50U U64G, 0.542.
As for G9C C30G A36U C46A, the figure is 0.532; as for U28A C30U C55A, not above 0.5.
Take G25C A42C C61U: the yeast fitness was not above 0.5.
The result for C5G G68U reads 0.678; that for C29G G41A, 0.723.
As to G25C G51A, the yeast fitness was 1.01.
The result for G9C A15U C31U U35C G51C G56A C62G reads not above 0.5; that for C11G U19C C27G U28G, not above 0.5.
In the case of C11A A20U U47C C60G, the yeast fitness was not above 0.5.
The result for U16C C24U C30U C62A reads not above 0.5; that for G10A G50A U59A C61A, not above 0.5; that for A57G A69C, 0.799.
As for U16C A21C A37G A69G A70G, the figure is not above 0.5.
For A14U C27G, the yeast fitness was 0.611.
As for U28A C31G C55A G68C, the figure is not above 0.5.
The result for A43U C46A A69C reads 0.734; that for G50C U54C, 0.635; that for A15C C60A A70U, 0.555.
The result for C31U G48C G67C reads 0.649; that for G51C C61U, 0.604; that for C34U A36U, not above 0.5.
For the variant U7C G56C, the yeast fitness is 0.692.
As for U3G G68A, the figure is 0.851; as for G10C G17A U35G, not above 0.5; as for C4U G23C A40U A42G A45G G51C C61U, not above 0.5.
The result for U2C U19C U54A A69C reads not above 0.5; that for A37G C49U, 0.819; that for U7G U19A C30G C33U C61G, not above 0.5.
As for C22U U53C C61G G67A A69C, the figure is not above 0.5; as for C24U U32C G39C, 0.517; as for A14C C27G C46G, 0.619.
On to U19A A20C A21G C30G C55G, for which the yeast fitness was determined as 0.573.
As for A20G A43G, the figure is 1.07; as for U3C A45G, 0.903; as for C30U A45G G48C G58C U59A, 0.548.
As for G12C C31G G51A C55G A57G G68C, the figure is not above 0.5; as for A14U A45C C46U C49G G63A A70U, 0.661.
As for A42C A57C C61A, the figure is not above 0.5.
With C5G G10A C11G U16G C33G C66U, the yeast fitness is not above 0.5.
With U16C C60G, the yeast fitness was 0.658.
As for A21C C31A C33G A45G G48A A65U, the figure is not above 0.5; as for U16A A65G, 0.933.
The result for G9A C29U C46U G67C reads 0.583; that for C27G G51C, 0.78; that for C29G C60U G67A A69U, 0.588.
The result for U19G C33G U47A reads 0.542; that for U8C G23A C34A A42U C46A A57C, not above 0.5; that for U3C C30A U35C G39A A42C A43G C46U A65C, not above 0.5.
As for U16A A37G C62U, the yeast fitness is 0.543.
The result for U8C C31A A42G A43G G68C reads 0.559; that for G17A A69C A70C, 0.588; that for A15G A20U C29G A43G, not above 0.5.
The result for U16G C33U G44C reads not above 0.5.
The result for C4U G6A U8G C31U C49A G67A reads not above 0.5.
On to A14C A20U C66U, for which the yeast fitness was not above 0.5.
For the variant U7C G18A C31A G56C, the yeast fitness is not above 0.5.
As for C5U A20U A45C C60U C61A, the figure is not above 0.5.

For the origin of these results see the RNAGym collection of RNA variant scans (doi:10.1126/science.aae0568).
